Sampled rows, rich in hits. Any-hit rate of the full collection: about 2.9%.
M1 ag parental: counter-screen for M1 agonists: effect in parental CHO-K1 cells | Fluo-8 calcium fluorescence; scaled to maximal ATP response, vehicle zero | activation, % at 3 µM | hit rate 0.48% among 360,000 | AID 602248, 2012; in the data active = activation above about 15%;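 note: untransfected CHO-K1 host cells lacking M1 receptor as counterscreen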
CHO-K1 Ca antag: nonselective inhibitor or artifact in parental CHO-K1 cells | ATP-induced calcium, Fluo-8 fluorescence | hit rate 0.6% among 360,000 | inhibition, % at 3 µM | AID 602250;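 active = inhibition above a per-plate cutoff, the plate's mean sample inhibition plus 3 SD, cut at about 24% in these data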;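 note: 0% = DMSO plus EC80 ATP and 100% = DMSO alone without ATP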
CHO parental Ca: ATP-evoked calcium signal inhibitors, parental CHO, primary screen, counter-screen for OX1R antagonist project, cell-based, fluorescence, Fluo-8 calcium dye. inhibition, % at 5.6 µM. AID 463079, 2010. parental CHO-K1, ATP-induced calcium, Fluo-8 fluorescence. hit rate 0.63% among 330,000;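 active = inhibition above that plate's mean sample inhibition plus 3 SD, cut at about 26% in these data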;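 note: 0% = ATP-challenged DMSO wells and 100% = DMSO wells without ATP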
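test system = CHO parental line | reagent = ATP stimulus | measured by = intracellular calcium via Fluo-8 no-wash fluorescent dye | control set = ATP and no-ATP DMSO wells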
OX1R antag-1: OX1R (HCRTR1) antagonists, primary screen, fluorescence, CHO/OX1R cells, Fluo-8 calcium, orexin A | Orexin/Hypocretin receptor type 1 (Homo sapiens), O43613 | Fluo-8 calcium fluorescence | inhibition, % at 5 µM | hit rate 0.43% among 330,000 | AID 434989, 2010;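 active = inhibition above its plate's threshold, mean inhibition of all tested compounds on the plate plus 3 SD, cut at about 37% in these data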;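 note: 0% = orexin A challenge wells and 100% = SB-334867-A antagonist wells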
Target sequence (O43613 whole entry, looked up): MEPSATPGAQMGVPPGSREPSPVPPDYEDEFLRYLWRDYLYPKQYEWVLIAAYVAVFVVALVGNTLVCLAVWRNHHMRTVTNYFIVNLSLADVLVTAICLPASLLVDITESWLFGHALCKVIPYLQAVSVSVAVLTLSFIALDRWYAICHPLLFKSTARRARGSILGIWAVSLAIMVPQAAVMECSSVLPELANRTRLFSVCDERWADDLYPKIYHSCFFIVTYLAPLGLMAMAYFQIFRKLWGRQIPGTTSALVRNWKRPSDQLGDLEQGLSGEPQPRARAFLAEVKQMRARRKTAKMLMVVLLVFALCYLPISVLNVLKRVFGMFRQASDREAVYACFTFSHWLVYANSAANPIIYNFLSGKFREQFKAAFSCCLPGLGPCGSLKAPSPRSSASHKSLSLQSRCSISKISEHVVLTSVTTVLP
OX1R antag-2: antagonists of human orexin 1 receptor (OX1R); Orexin/Hypocretin receptor type 1 (Homo sapiens), O43613; OX1R-expressing cells, FRET antagonist read-out; inhibition, % at 6.6 µM; hit rate 1.8% among 330,000; in the data active = inhibition mostly above about 38%, no sharp cut-off; inactive = mostly below about 40%;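 note: 0% = agonist challenge alone and 100% = reference antagonist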
M1 PAM parental: nonselective calcium activators in parental CHO-K1 cells, primary screen, counter-screen for M1 PAM project, cell-based, Fluo-8 calcium fluorescence, full deck, 1536-well; hit rate 0.02% among 360,000; activation, % at 3 µM; ATP EC20; 0% at ATP EC20, 100% at ATP max;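 active = activation above the run cutoff, the mean activation of all test compounds plus 3 SD, cut at about 40% in these data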;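 note: peak over basal fluorescence ratio in a 140 s read after ATP addition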
OX1R HTRF confirm: OX1R (HCRTR1) antagonists, confirmation, cell-based, HTRF; inhibition, % at 6.6 µM; shares compounds with OX1R antag-2; hit rate 49% among 1,800; AID 492964, 2010; OX1R-expressing cells, HTRF antagonist assay; in the data active = inhibition above about 55%;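 note: CHO cells expressing OX1R stimulated with orexin A at about EC80; 0% = agonist challenge alone and 100% = reference antagonist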
CHO-K1 HTRF: signal inhibition in parental CHO-K1 cells, counter-screen for OX1R antagonist project, cell-based, HTRF | HTRF counterscreen | inhibition, % at 6.6 µM | hit rate 48% among 1,800 | shares compounds with OX1R antag-2; in the data active = inhibition above about 17%;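 note: 0% = agonist challenge with vehicle and 100% = vehicle alone without agonist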
Numbers without * were called inactive; · = no result given; + = active, no number.

SMILES	M1 ag parental	CHO-K1 Ca antag	CHO parental Ca	OX1R antag-1	OX1R antag-2	M1 PAM parental	OX1R HTRF confirm	CHO-K1 HTRF
Cc1nc(-c2cccc(NC(=O)c3ccc(-n4nccc4C)cc3)c2)cs1	6	-12	-14	-13	15	1	·	·
CCc1noc(C)c1C(=O)Nc1ccccc1C(C)(C)C	1	-3	-3	-9	32	18	·	·
CC(C)C1C(=O)N(Cc2cn(Cc3ccco3)nn2)CCS(=O)(=O)N1Cc1ccc(-c2ccc(Cl)c(Cl)c2)cc1 (stereo not drawn)	1	3	·	·	·	8	·	·
CC(Oc1ccc(F)cc1)C(=O)Nc1cc(Cl)ccc1-n1cncn1 (stereo not drawn)	0	-3	-10	-12	14	13	·	·
C[C@@H](C(=O)Nc1ccc2ccccc2c1)[C@H]1C[C@]1(C)[C@H](NC(=O)c1cccnc1)c1ccccc1	·	·	-31	26	80*	·	72*	-4
Cc1ccc(S(=O)(=O)NC(=O)COc2ccc([N+](=O)[O-])cc2)cc1	0	-3	-9	-10	1	6	·	·
CCCCn1c2c(c(=N)c3ccccc31)CCC2	1	-11	13	-1	13	9	·	·
COc1cc(C(=O)OCC(=O)Nc2sccc2C(N)=O)cc(OC)c1OC	8	-2	-22	-4	29	13	·	·
CCOC(=O)Cc1csc(NC(=O)c2ccc(C)cc2)n1	6	-9	-17	-3	25	-3	·	·
COC(=O)Nc1nn(-c2ccc(C)cc2)c(=O)c(C#N)c1C	0	-10	-11	1	137*	5	56*	68*
O=C(O)Cc1ccc(NC(=O)c2ccc3c(c2)C(=O)N(CC2CCCO2)C3=O)cc1 (stereo not drawn)	2	-15	-14	-3	79*	7	43	43*
O=C(NNc1ccc([N+](=O)[O-])cc1)c1ccco1	1	-14	2	-7	14	5	·	·
CCOc1ccc(-c2nnc(-c3cccs3)o2)cc1OCC	0	-10	-9	-25	7	19	·	·
Cc1ccc(NCC(=O)N=Nc2c(O)n(C)c3ccccc23)cc1	0	-11	11	-4	95*	9	38	32*
COc1cc2c(cc1O)CC[n+]1cc3c(OC)c(OC)ccc3cc1-2	0	-10	-12	-5	77*	10	42	37*
CCCCN(C(=O)c1cc(S(=O)(=O)N2CCCCC2)ccc1Cl)c1c(N)n(CCC)c(=O)[nH]c1=O	0	-15	·	·	·	-2	·	·
S=c1[nH]nc2sc3ccccc3n12	1	-6	·	·	·	14	·	·
CCOC(=O)[C@]12CCC=C1N(Cc1cccc3ccccc13)C(=O)[C@H](CC(=O)NCCCCc1ccccc1)C2	1	-11	·	·	·	8	·	·
COc1cccc(/C=N/NC(=O)C(=O)Nc2ccccc2OC(F)(F)C(F)F)c1O	1	13	-14	-2	97*	-10	93*	9
COc1ccc(/C(O)=C2/C(=O)C(=O)N(CCN3CCOCC3)C2c2ccccn2)cc1OC (stereo not drawn)	0	1	-10	-10	135*	7	29	28*
Cc1nc(-c2ccc(C(=O)Nc3cccc(Br)c3)cc2)cs1	3	0	-3	11	88*	4	54	4
CSc1ccc(CN(C)C(=O)CNC(=O)c2ccc3c(c2)OCO3)cc1	0	9	-12	-23	9	-25	·	·
Cn1nnnc1SCCNCc1cc(Cl)ccc1OCc1ccccc1	8	-3	-12	-16	10	3	·	·
O=Nc1c(-c2ccccc2)cc2ccccn12	1	-20	-8	-4	153*	17	64*	86*
CN(c1ccc(O)cc1)c1nc(O)c(C2=c3ccccc3=NC2=O)s1	2	-7	-17	10	79*	4	45	13
SMILES	M1 ag parental	CHO-K1 Ca antag	CHO parental Ca	OX1R antag-1	OX1R antag-2	M1 PAM parental	OX1R HTRF confirm	CHO-K1 HTRF
N#CCCn1c2ccccc2c2nc3ccccc3nc21	0	4	-15	2	77*	-2	84*	1
O=C(O)CCNc1ccc(NCCC(=O)O)c2c1C(=O)c1ccccc1C2=O	0	-2	6	-9	104*	1	61*	86*
OCc1cn(-c2ccccc2)nc1-c1cc2ccccc2o1	1	-19	0	-13	81*	10	35	12
CCCc1c(C(=O)N/N=C/c2ccc(C)o2)nnn1-c1nonc1N	1	8	·	·	·	-6	·	·
CC(=O)NN1C(=O)c2ccc3c4c(ccc(c24)C1=O)C(=O)N(NC(C)=O)C3=O	1	-10	-3	-15	83*	6	69*	174*
Cc1ccc(C(=O)NCCNC(=O)c2ccc(F)cc2)cn1	1	1	-14	-16	20	10	·	·
Clc1cccc(Nc2nc(-c3ccncc3)cs2)c1	1	-7	6	19	80*	8	33	11
NC1=NC(=O)/C(=C\c2ccc(O)c([N+](=O)[O-])c2)S1	0	1	-7	7	90*	18	69*	58*
CCn1c2ccccc2c2cc(NC(=O)COc3ccccc3OC)ccc21	1	-2	-16	27	101*	15	79*	21*
C[C@H]1CN([C@@H](C)CO)S(=O)(=O)c2ccc(-c3ccccc3)cc2O[C@H]1CN(C)C(=O)C1CCC1	2	-7	·	·	·	25	·	·
CCN(CC)C1=NS(=O)(=O)c2cc([N+](=O)[O-])ccc21	0	6	1	-12	+	6	48	97*
CC(=O)N1C(=O)c2cccc3cccc(c23)C(=O)N1C(C)=O	·	·	-1	-14	116*	·	41	65*
O=C(CCCCCNC(=O)N1CCn2c1nc1ccccc12)N[C@H](C(=O)O)c1ccccc1	0	-2	-1	3	11	9	·	·
O=C(O)CCCCCNc1ccc2nsnc2c1[N+](=O)[O-]	0	4	-1	0	117*	4	74*	112*
